Shown are actives, neighbours in structure and some others; about 2.3% of the full set was active somewhere.
TRPC4 potent: allosteric potentiators of mouse TRPC4 channel | Q9QUQ5 | HEK293 TRPC4beta/mu-opioid, DAMGO EC20, Fluo-4 Ca2+ flux; hits give high values | 310,000 compounds, 0.42% hits | B-score at 10 µM;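 active = B-score of calcium response area above 5 SD of library B-scores, with initial fluorescence ratio within 5 SD of library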;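 note: B-score of integrated fluorescence ratio over time as area under calcium response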
TRPC4 inh: blocks the mouse TRPC4 cation channel; 300,000 compounds, 0.39% hits; HEK293 TRPC4beta/mu-opioid, DAMGO-evoked Fluo4 calcium flux; hits give low values; Q9QUQ5; B-score at 10 µM;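 active = B-score over 3 SD under the library average, no early fluorescence shift, positive overall ratio signal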
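test system = HEK293 cells with stable TRPC4beta plus mu-opioid receptor expression | detection = Fluo4 Ca2+ flux fluorescence | read-out = integrated fluorescence ratio relative to baseline, converted to per-well B score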
TRPC6 activator: mouse TRPC6 channel activation. 310,000 compounds, 0.13% hits. B-score at 10 µM. HEK293-TRPC6 membrane potential dye fluorescence; hits give high values. Q61143;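 active = B-score of the integrated fluorescence ratio above library mean plus 3 SD, and starting fluorescence ratio within library mean plus 5 SD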;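 note: higher score means more depolarization so channel activation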
TRPC4 agonist: opens the mouse TRPC4 cation channel. Q9QUQ5. HEK293 TRPC4beta/mu-opioid, Fluo4 calcium fluorescence; hits give high values. B-score at 10 µM. 310,000 compounds, 0.49% hits;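 active = B-score above 5 SD of library B-scores, and initial fluorescence ratio not above library mean plus 5 SD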;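 note: positive B-score marks a calcium rise read as TRPC4 activation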
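Assay system: HEK293 stable line with TRPC4beta plus mu-opioid receptor. Times: dye 45 min RT, read 110 s. Measured by: kinetic Fluo4 calcium fluorescence. Measure: B score of integrated ratio. Controls: assay buffer as low control, maximal DAMGO as high control.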
TRPC6 inh: inhibitors of mouse TRPC6 channel; B-score at 10 µM; Q61143; HEK293-TRPC6, membrane potential dye, ACh-evoked depolarization; hits give low values; AID 2553; 310,000 compounds, 1.1% hits;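 active = B-score under library mean minus 3 SD, initial fluorescence not abnormally high, positive integrated signal ratio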;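 note: B-score derived from integrated fluorescence ratio over the kinetic read; more negative B-score means stronger inhibition of depolarization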
TRPC4 sel inh 2: second check of whether TRPC6 inhibitors also affect mouse TRPC4 | shares compounds with TRPC6 inh | HEK293 TRPC4/MOR, membrane potential dye fluorescence; channel activated by saturating DAMGO dose | inhibition, % at 10 µM | 920 compounds, 42% hits | AID 2776;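 active = compounds whose fluorescence signal differed from control wells by over 3 SD, either direction, in both duplicate plates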
TRPC4 spec: selectivity of TRPC6 inhibitors: effect on mouse TRPC4; HEK293 TRPC4/mu-opioid, membrane potential fluorescence; activity change, negative = inhibition, % at 10 µM; shares compounds with TRPC6 inh; 920 compounds, 61% hits;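 active = rise or fall in signal beyond 3 SD of buffer-only wells in both replicate plates, either sign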;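 note: integrated kinetic ratio of fluorescence range over baseline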
HEK293 MPD ctr 2-1: parental HEK293 nonspecific activity of TRPC6 inhibitors, second screen. shares compounds with TRPC6 inh. parental HEK293 membrane potential dye fluorescence; maximal acetylcholine challenge after compound addition. signal change vs control, % at 10 µM. 920 compounds, 31% hits;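 active = membrane potential signal moving either way by over 3 SD of the maximum-effect control, in both duplicate plates, meaning non-specific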
HEK293 MPD ctr-1: checks TRPC6 inhibitor effects in parental HEK293 cells. AID 2780. membrane potential signal change, % at 10 µM. 920 compounds, 60% hits. parental HEK293 membrane potential dye fluorescence. shares compounds with TRPC6 inh;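 active = membrane potential signal shifting up or down by more than 3 SD of buffer-only wells, on both duplicate plates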
HEK293 MPD ctr-2: checks TRPC6 modulator effects in parental HEK293 cells; shares compounds with TRPC6 inh; 2,400 compounds, 51% hits; membrane potential dye fluorescence; membrane potential signal change, % at 10 µM;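 active = membrane potential signal moves up or down beyond 5 SD from buffer-only wells, on both duplicate plates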
HEK293 MPD ctr 2-2: second counter-screen for TRPC6 modulators: effect in parental HEK293 cells; shares compounds with TRPC6 inh; membrane potential dye fluorescence; after compound, maximal acetylcholine stimulation; inhibition, % at 10 µM; 2,400 compounds, 14% hits; AID 488926;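 active = membrane potential signal drops by more than 5 SD from the mean control signal, in both duplicate plates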;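 note: plate controls were acetylcholine ECmax control wells for no effect and buffer only wells for full effect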
TRPC4/MOR mod: selectivity of TRPC6 modulators against mouse TRPC4; shares compounds with TRPC6 inh; 2,400 compounds, 69% hits; HEK293 TRPC4/mu-opioid, membrane potential fluorescence; percent change from control (negative = decrease, positive = increase), % at 10 µM; AID 488927;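 active = membrane potential signal moved up or down beyond 5 SD of buffer control wells, in both duplicate plates, actives on both sides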;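 note: plate controls were assay buffer wells for no effect and DAMGO maximal-effect wells for full effect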
TRPC4 ctr inh 2: mouse TRPC4 off-target activity of TRPC6 modulators, second screen | shares compounds with TRPC6 inh | HEK293 TRPC4/mu-opioid, membrane potential dye fluorescence; stimulated with maximal-effect DAMGO | inhibition, % at 10 µM | 2,400 compounds, 55% hits;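 active = drop in membrane potential signal beyond 5 SD of the control wells in both duplicate plates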;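 note: TRPC4 counter screen for TRPC6 hits run under conditions tuned for TRPC6 not TRPC4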
TRPC6 block conf: confirmation of mouse TRPC6 inhibitors | shares compounds with TRPC6 inh | HEK293-TRPC6, membrane potential dye, ACh-evoked depolarization | inhibition, % at 10 µM | 3,300 compounds, 43% hits | AID 488960;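 active = fluorescence ratio falls more than 5 SD below the full-stimulation control mean, in both duplicate runs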;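 note: integrated fluorescence ratio of peak minus minimum over baseline after agonist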
TRPC6 act confirm: confirmation of mouse TRPC6 activators; shares compounds with TRPC6 inh; HEK293-TRPC6 membrane potential dye fluorescence, FDSS; activation, % at 10 µM; 2,800 compounds, 11% hits; AID 488961;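 active = ratio signal rise beyond 5 SD above unstimulated control wells' mean, seen in both duplicate runs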;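 note: plate controls were buffer EC0 wells for no effect and acetylcholine ECmax response for full effect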
The depositor's hits bear a star; i = inactive; nt = no result shown.

SMILES	TRPC4 potent	TRPC4 inh	TRPC6 activator	TRPC4 agonist	TRPC6 inh	TRPC6 block conf	TRPC6 act confirm	others
Cc1cc(N)c(C)c([N+](=O)[O-])c1C	i	i	i	i	i	nt	nt
CCC(C)c1ccc(N(C(=O)c2ccco2)C(C(=O)NC2CCCC2)c2cccnc2)cc1 (centres undefined)	i	i	i	i	i	nt	nt
Nn1c(COc2ccccc2F)nnc1SCC(=O)NC1CC1	i	i	i	i	i	nt	nt
Cc1c(OCC(=O)N(C)C)ccc2c3c(c(=O)oc12)CCCCC3	i	i	i	i	-10.6*	i	i	TRPC4 sel inh 2=i;TRPC4 spec=i;HEK293 MPD ctr 2-1=i;HEK293 MPD ctr-1=-0.2%*
CC1Cc2ccccc2N1S(=O)(=O)c1cccc(C(=O)N2CCN(c3ncccn3)CC2)c1 (centres undefined)	i	i	20.9*	i	i	nt	173.5%*	HEK293 MPD ctr-2=130.0%*;HEK293 MPD ctr 2-2=i;TRPC4/MOR mod=86.5%*;TRPC4 ctr inh 2=85.5%*
CC(C)N1CCC(=NNC(=O)c2ccccc2[N+](=O)[O-])CC1	i	i	i	i	i	nt	nt
CC(=O)c1ccccc1NC(=O)Cn1c(=O)cnc2ccccc21	i	i	i	i	i	nt	nt
O=C1CNC(=O)/C(=C\c2ccccc2)N1	i	i	i	i	i	nt	nt
C/C(N)=C(/C#N)C(=O)COC(=O)C(NS(=O)(=O)c1ccc(Cl)cc1)C(C)O (centres undefined)	i	i	i	i	-5.43*	i	i	HEK293 MPD ctr-2=i;HEK293 MPD ctr 2-2=i;TRPC4/MOR mod=i;TRPC4 ctr inh 2=i
O=C1CC(C(=O)Nc2ccc(Cl)cc2[N+](=O)[O-])C2(CCCCC2)O1 (centres undefined)	i	i	i	i	i	nt	nt
COc1ccc(N2CCN(c3cc(C)nc4ccc(OC)cc34)CC2)cc1	i	i	i	i	-5.64*	62.5%*	i	HEK293 MPD ctr-2=-228.5%*;HEK293 MPD ctr 2-2=i;TRPC4/MOR mod=-42.0%*;TRPC4 ctr inh 2=65.0%*
COc1ccc(CCNC(=O)c2cc3c(=O)n4ccccc4nc3n(CCN3CCOCC3)c2=N)cc1	i	i	i	i	-5.72*	i	i	HEK293 MPD ctr-2=i;HEK293 MPD ctr 2-2=i;TRPC4/MOR mod=74.0%*;TRPC4 ctr inh 2=86.5%*
Cc1cc(C(=O)N/N=C/c2cc(N=Nc3ccccc3)ccc2O)n[nH]1	i	i	i	i	-5.89*	i	i	HEK293 MPD ctr-2=i;HEK293 MPD ctr 2-2=i;TRPC4/MOR mod=i;TRPC4 ctr inh 2=i

From PubChem BioAssay
